Results on 1 compound are retold here after ChEMBL document CHEMBL4017517, “Small Molecule Inhibitors Simultaneously Targeting Cancer Metabolism and Epigenetics: Discovery of Novel Nicotinamide Phosphoribosyltransferase (NAMPT) and Histone Deacetylase (HDAC) Dual Inhibitors” (J Med Chem, 2017).

Activity calls are given as the source filed them. The rule behind the calls is not given here.

The target in one data set is Histone deacetylase 1 (Homo sapiens, UniProt Q13547). As to the kind of experiment: Inhibition of human recombinant HDAC1 (1 to 482 residues) expressed in Baculovirus using Ac-Leu-Gly-Lys(Ac)-AMC as substrate preincubated for 5 mins followed by substrate addition measured after 30 mins by fluorescence assay.
Chain of Histone deacetylase 1 (Q13547 whole entry, the tested form may be a part): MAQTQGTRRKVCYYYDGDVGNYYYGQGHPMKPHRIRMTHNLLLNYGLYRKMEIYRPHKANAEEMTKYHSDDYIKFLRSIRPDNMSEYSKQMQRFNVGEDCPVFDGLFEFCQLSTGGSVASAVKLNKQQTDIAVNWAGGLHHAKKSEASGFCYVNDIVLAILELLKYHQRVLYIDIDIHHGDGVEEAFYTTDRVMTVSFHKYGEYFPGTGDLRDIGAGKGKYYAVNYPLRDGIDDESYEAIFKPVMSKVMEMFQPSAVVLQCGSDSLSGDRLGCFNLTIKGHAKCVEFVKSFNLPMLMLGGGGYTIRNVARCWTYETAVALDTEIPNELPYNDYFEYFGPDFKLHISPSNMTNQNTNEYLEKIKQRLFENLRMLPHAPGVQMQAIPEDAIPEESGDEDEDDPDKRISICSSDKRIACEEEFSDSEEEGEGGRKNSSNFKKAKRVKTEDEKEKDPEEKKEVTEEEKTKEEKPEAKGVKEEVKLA
The species named for the next data set is Homo sapiens. As to the kind of experiment: Inhibition of HDAC in human HCT116 cells assessed as increase in acetylated histone H4 level after 24 hrs by Western blot analysis. The format is cell-based. Summed up:
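HCT116 cells treated at 1 and 5 μM for 24 h; DMSO-volume control. PBS-washed, RIPA-lysed on ice 30 min, centrifuged 12000 × g 15 min at 4 °C. 30 μg protein separated by SDS-PAGE, blotted to PVDF, blocked 5% BSA 2 h. Incubated with acetyl-histone H3 or H4 primary antibody overnight at 4 °C, then secondary antibody; infrared imaging.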
On the technique in general: Immunoblotting shows a protein as a band on a membrane.

Data set [1] concerns HCT-116. Put plainly: Induction of apoptosis in human HCT116 cells assessed as early apoptotic cells at 5 uM after 72 hrs in presence of autophagy inhibitor wortmannin by Annexin V-FITC/propidium iodide staining-based flow cytometric analysis (reference value: 7.82%). It is filed as functional.
Data set [2] can be described thus: Terminal half life in Sprague-Dawley rat at 2 mg/kg, ip. The format is ADME, organism-based. To be noted: in vivo, read-out: beta t1/2 (converted). The method in brief: (§1)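 Sprague-Dawley rats given a single ip dose of 2 mg/kg. Plasma concentration–time profile used to derive terminal half-life, Cmax, plasma clearance and Vss.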
In data set [3] the test system is HCT-116. As to the kind of experiment: Induction of apoptosis in human HCT116 cells assessed as necrotic cells at 5 uM after 72 hrs in presence of autophagy inhibitor wortmannin by Annexin V-FITC/propidium iodide staining-based flow cytometric analysis (reference value: 1.25%). It is filed as functional. For orientation: In flow cytometry, cells or beads pass a laser one at a time.

In data set [4] the test system is HCT-116. Put plainly: Induction of apoptosis in human HCT116 cells assessed as late apoptotic cells at 5 uM after 72 hrs in presence of autophagy inhibitor wortmannin by Annexin V-FITC/propidium iodide staining-based flow cytometric analysis (reference value: 3.33%). It is filed as functional.
Data set [5] has as its system HCT-116. Put plainly: Cell cycle arrest in human HCT116 cells assessed as accumulation at G2 phase at 5 uM after 48 hrs by propidium iodide staining based flow cytometry (reference value: 5%). The format is functional.
The next data set has as its target Histone deacetylase 4 (Homo sapiens, UniProt P56524). Put plainly: Inhibition of GST tagged human recombinant HDAC4 (H86 to 31G) expressed in Baculovirus infected Sf9 insect cells using Ac-Leu-Gly-Lys(Tfa)-AMC as substrate preincubated for 5 mins followed by substrate addition measured after 30 mins by fluorescence assay.
Data set [6] relates to HCT-116. As to the kind of experiment: Cell cycle arrest in human HCT116 cells assessed as accumulation at G2 phase at 1 uM after 48 hrs by propidium iodide staining based flow cytometry (reference value: 5%). It is filed as functional.
A further data set concerns the target Histone deacetylase 2 (Homo sapiens, UniProt Q92769).
The subject of the next data set is Rattus norvegicus. As to the kind of experiment: Volume of distribution at steady state in Sprague-Dawley rat at 2 mg/kg, ip. It is filed as ADME, organism-based. Particulars: in vivo. The method in brief:
as §1

For another data set, the target named is T1, Histone deacetylase 8 (Homo sapiens, UniProt Q9BY41).
T1 sequence (Q9BY41 whole entry): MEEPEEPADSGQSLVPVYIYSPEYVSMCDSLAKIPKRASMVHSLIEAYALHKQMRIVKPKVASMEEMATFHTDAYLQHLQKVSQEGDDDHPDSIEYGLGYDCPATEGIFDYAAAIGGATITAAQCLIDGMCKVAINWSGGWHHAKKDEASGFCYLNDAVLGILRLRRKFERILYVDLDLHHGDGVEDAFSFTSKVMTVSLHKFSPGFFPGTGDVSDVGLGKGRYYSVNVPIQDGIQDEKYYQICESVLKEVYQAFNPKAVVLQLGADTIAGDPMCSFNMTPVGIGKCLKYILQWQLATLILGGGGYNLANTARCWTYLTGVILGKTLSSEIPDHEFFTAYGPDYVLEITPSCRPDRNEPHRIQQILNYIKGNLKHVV
Put plainly: Inhibition of GST tagged full length human recombinant HDAC8 (H90 to 30H) expressed in Baculovirus infected Sf9 insect cells using Ac-Leu-Gly-Lys(Tfa)-AMC as substrate preincubated for 5 mins followed by substrate addition measured after 30 mins by fluorescence assay.

Data set [7] deals with HCT-116. Put plainly: Induction of apoptosis in human HCT116 cells assessed as necrotic cells at 5 uM after 72 hrs by Annexin V-FITC/propidium iodide staining-based flow cytometric analysis (reference value: 1.25%). It is filed as functional. The method in brief: (§2)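 HCT116 cells seeded at 5×10^5 cells/mL in six-well plates, treated at 5 μM for 72 h alongside vehicle. Cells trypsinized, washed twice in cold PBS, and resuspended in 1× binding buffer. Stained with annexin V-FITC 15 min at room temperature, then PI 15 min in dark, then flow cytometry.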

Data set [8] relates to HCT-116. Put plainly: Induction of apoptosis in human HCT116 cells assessed as late apoptotic cells at 5 uM after 72 hrs by Annexin V-FITC/propidium iodide staining-based flow cytometric analysis (reference value: 3.33%). It is filed as functional. Summed up:
as §2

Chain of Histone deacetylase 2 (Q92769 whole entry): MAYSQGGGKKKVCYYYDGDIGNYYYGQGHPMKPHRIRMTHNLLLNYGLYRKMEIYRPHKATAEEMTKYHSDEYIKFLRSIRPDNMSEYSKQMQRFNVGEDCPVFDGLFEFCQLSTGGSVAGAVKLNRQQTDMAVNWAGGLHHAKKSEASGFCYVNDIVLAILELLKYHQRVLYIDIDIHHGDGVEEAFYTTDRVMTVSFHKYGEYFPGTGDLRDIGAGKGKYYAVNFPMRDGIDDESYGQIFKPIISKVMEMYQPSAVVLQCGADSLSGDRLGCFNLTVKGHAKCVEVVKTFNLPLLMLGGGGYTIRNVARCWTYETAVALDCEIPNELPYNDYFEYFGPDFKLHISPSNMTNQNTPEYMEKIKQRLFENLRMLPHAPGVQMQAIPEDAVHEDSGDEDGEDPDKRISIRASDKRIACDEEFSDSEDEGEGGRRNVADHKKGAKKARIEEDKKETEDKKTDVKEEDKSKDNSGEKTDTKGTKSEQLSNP
Chain of Histone deacetylase 4 (P56524 whole entry): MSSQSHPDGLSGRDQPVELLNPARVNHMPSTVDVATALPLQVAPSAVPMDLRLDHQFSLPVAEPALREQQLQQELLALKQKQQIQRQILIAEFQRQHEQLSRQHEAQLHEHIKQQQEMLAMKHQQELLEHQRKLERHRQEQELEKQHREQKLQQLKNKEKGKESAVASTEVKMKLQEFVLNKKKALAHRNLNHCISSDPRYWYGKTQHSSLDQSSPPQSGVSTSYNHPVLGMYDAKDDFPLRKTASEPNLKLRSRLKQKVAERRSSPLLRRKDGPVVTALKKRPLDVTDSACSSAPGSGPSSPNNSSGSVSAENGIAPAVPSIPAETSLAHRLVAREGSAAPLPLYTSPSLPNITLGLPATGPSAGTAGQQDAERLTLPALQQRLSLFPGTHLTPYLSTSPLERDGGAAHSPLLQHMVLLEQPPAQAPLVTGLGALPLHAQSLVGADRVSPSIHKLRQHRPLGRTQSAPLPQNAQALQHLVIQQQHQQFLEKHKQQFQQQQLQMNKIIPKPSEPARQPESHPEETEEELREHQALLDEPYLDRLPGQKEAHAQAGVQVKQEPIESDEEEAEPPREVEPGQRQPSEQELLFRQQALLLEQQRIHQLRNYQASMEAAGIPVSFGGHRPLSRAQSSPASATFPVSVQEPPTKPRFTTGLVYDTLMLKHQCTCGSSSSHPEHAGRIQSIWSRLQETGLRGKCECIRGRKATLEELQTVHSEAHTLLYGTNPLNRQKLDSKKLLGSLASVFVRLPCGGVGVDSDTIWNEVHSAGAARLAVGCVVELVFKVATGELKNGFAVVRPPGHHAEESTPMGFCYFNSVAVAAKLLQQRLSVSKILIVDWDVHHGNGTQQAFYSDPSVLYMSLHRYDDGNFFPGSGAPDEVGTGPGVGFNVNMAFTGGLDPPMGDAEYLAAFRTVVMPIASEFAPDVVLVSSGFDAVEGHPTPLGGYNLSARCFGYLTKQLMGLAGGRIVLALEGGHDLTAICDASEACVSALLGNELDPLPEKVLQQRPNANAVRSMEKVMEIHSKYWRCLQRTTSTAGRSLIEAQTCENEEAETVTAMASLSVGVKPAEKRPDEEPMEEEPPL

In general, IC50 refers to the midpoint of a concentration-inhibition curve. `Nc1ccccc1NC(=O)c1ccc(Cn2cc(-c3ccc(C(=O)NCc4cccnc4)cc3)nn2)cc1`: the half-inhibitory concentration (IC50) is 55 nM on Histone deacetylase 1, over 100000 nM at Histone deacetylase 4, 75 nM on Histone deacetylase 2 and over 100000 nM at Histone deacetylase 8. For the same compound, the inhibition result in the data set listed under Homo sapiens is “Active”. Besides, the Activity in the data set on HCT-116 [1] worked out at 12.46%; with HCT-116 [3], 2.19%; in the data set with HCT-116 [4], 15.22%; with HCT-116 [5], 39%; in the data set with HCT-116 [6], 19%; in the data set with HCT-116 [7], 2.43%. Besides, the Activity with HCT-116 [8] is on record as 21.84%. For the same compound, the half-life in data set [2] was 1.8 h. Besides, the Vdss with Rattus norvegicus stood at 6.229 L/kg.
